Source: ChEMBL document CHEMBL3856278, “Antitumor Activity of Lankacidin Group Antibiotics Is Due to Microtubule Stabilization via a Paclitaxel-like Mechanism” (J Med Chem, 2016)
Activity calls are given as the source filed them. The rule behind the calls is not given here.

What was measured:
[1] = biological target: Tubulin alpha-1A /beta chains (Homo sapiens) (UniProt Q71U36+P07437); assay: (§1) Binding affinity to human recombinant tubulin alpha 1A/tubulin beta chain after 30 mins by fluorescence quenching assay; assay type: protein-complex assay
In short: (§2)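 Free tubulin dimers (porcine brain tubulin, or recombinant human αI-βI) at 2 μM final in 10 mM sodium phosphate, 10 mM MgCl2, 1 mM GTP, 0.5% DMSO, 250 mM sucrose, pH 7.0. Held on ice 10 min, then ligand added at 5–100 μM final. Incubated 30 min at 25 °C, then rotated 1 h at room temperature. Tryptophan emission read at 310–400 nm with 295 nm excitation. Kd derived by Stern–Volmer fit.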

[2] = biological target: Tubulin alpha-1A /beta chains (Homo sapiens, UniProt P07437+Q71U36); assay: as §1; assay type: protein-complex assay; in short: as §2
Sus scrofa [3] = species on record: Sus scrofa; assay: (§3) Binding affinity to free porcine brain tubulin dimers after 30 mins by fluorescence quenching assay; in short: as §2
[4] = as §3; parameters: species or system Sus scrofa; in short: as §2
Sus scrofa [5] = species on record: Sus scrofa; assay: Induction of porcine tubulin polymerization assessed as bypass of nucleation phase at 100 uM measured every 94 secs
In short: (§4)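 Assembly followed at 37 °C by OD340 every 94 s for 61 cycles. Averaged curves from three runs were analysed for nucleation, Vmax and final polymer mass.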

Sus scrofa [6] = species on record: Sus scrofa; assay: Induction of porcine tubulin polymerization assessed as doubling of final polymer mass at 100 uM measured every 94 secs; in short: as §4
T47D [7] = assay: Stabilization of interphase microtubule network in human T47D cells at 1 mM after 2 hrs by DAPI staining-based immunofluorescence assay; assay type: cell-based
In short: (§5)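 T47D cells seeded on coverslips and synchronized. Treated 2 h with drug (colchicine 0.5 μM, paclitaxel 100 nM, lankacidin C 1 mM) against a 1% DMSO control. Stained with anti-tubulin antibody and Alexa Fluor 488 secondary, DNA counterstained with DAPI. Imaged by epifluorescence microscopy with a 63× objective.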

Sus scrofa [8] = species on record: Sus scrofa; assay: Stabilization of rhodamine labeled porcine microtubule assessed as appearance of long strands microtubules at 10 uM after 5 mins by upright fluorescence microscopic analysis
In short: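 Rhodamine-labeled tubulin mixed 1:4 with unlabeled tubulin to 5 mg/mL in G-PEM (12% glycerol, pH 7.0). Polymerized 20 min at 37 °C, then drug added to 10 μM and incubated 5 min more at 37 °C. Diluted to 1.3 mg/mL and imaged immediately by fluorescence microscopy with a 40× oil objective.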

T47D [9] = assay: Stabilization of interphase microtubule network in human T47D cells assessed as disruption of mitotic spindles at 1 mM after 2 hrs by DAPI staining-based immunofluorescence assay; assay type: cell-based; in short: as §5
[10] = Cytotoxicity against human T47D cells assessed as decrease in cell viability after 48 hrs by CellTiter-Blue assay; assay type: functional, cell-based
In short: (§6)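 HeLa cells in DMEM with 10% FBS; T47D cells in RPMI1640 with 10% FBS, insulin and pyruvate. Cells seeded at 2000 per well 24 h before treatment. Triplicate wells given increasing drug concentrations in DMSO for 48, 72 or 96 h. Viability read by CellTiter-Blue fluorescence (560ex/590em) after 2–4 h with reagent. Run twice; mean and SEM reported.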

[11] = Cytotoxicity against human HeLa cells assessed as decrease in cell viability after 72 hrs by CellTiter-Blue assay; assay type: functional, cell-based; in short: as §6
Sus scrofa [12] = species on record: Sus scrofa; assay: Induction of porcine tubulin polymerization assessed as maximum growth rate at 100 uM measured every 94 secs (reference value: 13 milliOD/min); in short: as §4
Sus scrofa [13] = species on record: Sus scrofa; assay: Induction of porcine tubulin polymerization assessed as increase in final polymer mass at 10 uM measured every 94 secs; in short: as §4
Sus scrofa [14] = species on record: Sus scrofa; assay: Induction of porcine tubulin polymerization assessed as decrease in duration of nucleation phase at 10 uM measured every 94 secs; in short: as §4
[15] = Binding affinity to paclitaxel binding site of porcine microtubule after 1 hr by Michaelis-Menten plot analysis; parameters: species or system Sus scrofa; details: read-out: Kd(app)
Sus scrofa [16] = species on record: Sus scrofa; assay: Induction of porcine tubulin polymerization assessed as maximum growth rate at 10 uM measured every 94 secs (reference value: 13 milliOD/min); in short: as §4
[17] = Cytotoxicity against human HeLa cells assessed as decrease in cell viability after 96 hrs by CellTiter-Blue assay; assay type: functional, cell-based; in short: as §6
[18] = Cytotoxicity against human HeLa cells assessed as decrease in cell viability after 48 hrs by CellTiter-Blue assay; assay type: functional, cell-based; in short: as §6
[19] = Inhibition of flutax-2 binding to porcine microtubule assessed as flutax-2 EC50 at 128 uM after 1 hr by fluorescence assay (reference value: 248 +/- 50 nM); parameters: species or system Sus scrofa
[20] = Cytotoxicity against human T47D cells assessed as decrease in cell viability after 96 hrs by CellTiter-Blue assay; assay type: functional, cell-based; in short: as §6
T47D [21] = assay: Destabilization of microtubule network in human T47D cells at 0.5 uM after 2 hrs by DAPI staining-based immunofluorescence assay; assay type: cell-based; in short: as §5
Sus scrofa [22] = species on record: Sus scrofa; assay: Destabilization of rhodamine labeled porcine microtubule assessed as appearance of short strands microtubules at 10 uM after 5 mins by upright fluorescence microscopic analysis
Sus scrofa [23] = species on record: Sus scrofa; assay: Inhibition of porcine tubulin polymerization assessed as decrease in final polymer mass at 10 uM measured every 94 secs
In short: (§7)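 Plate prewarmed to 37 °C; OD340 read at 37 °C every 94 s for 61 cycles with orbital shaking. Runs in triplicate, duplicate for mebendazole; the averaged curve gave phase lengths, Vmax and final polymer mass.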

Sus scrofa [24] = species on record: Sus scrofa; assay: Inhibition of porcine tubulin polymerization assessed as maximum growth rate at 10 uM measured every 94 secs (reference value: 13 milliOD/min); in short: as §7
Sus scrofa [25] = species on record: Sus scrofa; assay: Inhibition of porcine tubulin polymerization assessed as increase in duration of nucleation phase at 10 uM measured every 94 secs; in short: as §7
T47D [26] = assay: Stabilization of interphase microtubule network in human T47D cells assessed as disruption of mitotic spindles at 100 nM after 2 hrs by DAPI staining-based immunofluorescence assay; assay type: cell-based
In short: (§8)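 T47D cells in RPMI1640 with 2 mM L-glutamine, 10% FBS, 0.01 mg/mL insulin and 1 mM pyruvate were seeded on coverslips, synchronized, then given drug 2 h (1% DMSO solvent control). Anti-tubulin antibody with Alexa Fluor 488 secondary and 0.1 μg/mL DAPI for DNA; epifluorescence at 63×, interphase networks and mitotic spindles scored.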

T47D [27] = assay: Stabilization of microtubule network in human T47D cells at 100 nM after 2 hrs by DAPI staining-based immunofluorescence assay; assay type: cell-based; in short: as §8
Sus scrofa [28] = species on record: Sus scrofa; assay: Induction of porcine tubulin polymerization assessed as bypass of nucleation phase at 10 uM measured every 94 secs; in short: as §7

Chain of Tubulin alpha-1A /beta chains (P07437 whole entry, looked up): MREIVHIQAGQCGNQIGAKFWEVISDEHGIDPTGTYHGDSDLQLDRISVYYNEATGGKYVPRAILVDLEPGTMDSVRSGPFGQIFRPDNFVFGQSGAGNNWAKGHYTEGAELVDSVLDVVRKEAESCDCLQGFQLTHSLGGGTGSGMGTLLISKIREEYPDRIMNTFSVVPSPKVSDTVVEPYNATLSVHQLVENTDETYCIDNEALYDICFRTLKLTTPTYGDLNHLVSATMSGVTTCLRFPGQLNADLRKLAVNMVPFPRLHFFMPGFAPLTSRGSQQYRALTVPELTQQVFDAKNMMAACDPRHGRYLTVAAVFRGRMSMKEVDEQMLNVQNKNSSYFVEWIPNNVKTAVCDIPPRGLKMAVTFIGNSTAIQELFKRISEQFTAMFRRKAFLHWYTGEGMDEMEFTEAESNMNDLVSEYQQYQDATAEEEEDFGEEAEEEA
Chain of Tubulin alpha-1A /beta chains (Q71U36 whole entry, looked up): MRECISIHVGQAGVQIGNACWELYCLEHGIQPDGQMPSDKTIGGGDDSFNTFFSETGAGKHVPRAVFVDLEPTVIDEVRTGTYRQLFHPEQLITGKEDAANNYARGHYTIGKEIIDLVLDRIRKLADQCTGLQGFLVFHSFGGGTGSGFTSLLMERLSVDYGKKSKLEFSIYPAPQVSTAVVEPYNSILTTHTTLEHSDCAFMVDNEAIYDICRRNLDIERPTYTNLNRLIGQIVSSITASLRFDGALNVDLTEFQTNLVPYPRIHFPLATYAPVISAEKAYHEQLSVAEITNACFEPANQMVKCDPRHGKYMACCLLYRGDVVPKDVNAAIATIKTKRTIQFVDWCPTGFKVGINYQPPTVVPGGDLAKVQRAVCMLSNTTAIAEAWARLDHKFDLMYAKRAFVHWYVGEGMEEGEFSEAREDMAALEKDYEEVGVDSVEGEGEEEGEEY
Chain of Tubulin alpha-1A /beta chains (Homo sapiens) (P07437 whole entry, looked up): as the sequence (P07437 whole entry, looked up) above
Chain of Tubulin alpha-1A /beta chains (Homo sapiens) (Q71U36 whole entry, looked up): as the sequence (Q71U36 whole entry, looked up) above

CC(=O)O[C@@H]1/C=C/C(C)=C/C[C@H](O)/C=C/C(C)=C/[C@@H](NC(=O)C(C)O)[C@]2(C)C(=O)O[C@H](C1)[C@@H](C)C2=O (stereo not given in full)
Activity [1]: Dose-dependent effect
Kd [2]: 654 µM
Activity (Sus scrofa [3]): Dose-dependent effect
Kd [4]: 1100 µM

CC(=O)C(=O)N[C@@H]1/C=C(\C)C=C[C@@H](O)C/C=C(C)/C=C/[C@@H](O)C[C@H]2OC(=O)[C@]1(C)C(=O)[C@@H]2C
Activity (Sus scrofa [5]): Active
Activity (Sus scrofa [6]): Active
Activity (T47D [7]): Active
Activity (Sus scrofa [8]): Active
Activity (T47D [9]): Active
IC50 [10]: 202 µM
IC50 [11]: 324 µM
Vmax (milli optical density/minute) (Sus scrofa [12]): 35
Activity (Sus scrofa [13]): Active
Activity [1]: Dose-dependent effect
Kd [2]: 1060 µM
Activity (Sus scrofa [14]): Active
Kd [15]: 50 µM
Vmax (milli optical density/minute) (Sus scrofa [16]): 18
IC50 [17]: 224 µM
IC50 [18]: 1.08 mM
Activity (Sus scrofa [3]): Dose-dependent effect
Kd [4]: 546 µM
EC50 [19]: 921 nM
IC50 [20]: 11.1 µM

COc1cc2c(c(OC)c1OC)-c1ccc(OC)c(=O)cc1[C@@H](NC(C)=O)CC2
Activity (T47D [21]): Active
Activity (Sus scrofa [22]): Active

COC(=O)Nc1nc2cc(C(=O)c3ccccc3)ccc2[nH]1
inhibition (Sus scrofa [23]): Active
Vmax (milli optical density/minute) (Sus scrofa [24]): 4
inhibition (Sus scrofa [25]): Active

CC(=O)O[C@H]1C(=O)[C@@]2(C)[C@H]([C@H](OC(=O)c3ccccc3)[C@]3(O)C[C@H](OC(=O)[C@H](O)[C@@H](NC(=O)c4ccccc4)c4ccccc4)C(C)=C1C3(C)C)[C@]1(OC(C)=O)CO[C@@H]1C[C@@H]2O
Activity (Sus scrofa [8]): Active
Activity (Sus scrofa [13]): Active
Activity (T47D [26]): Active
Vmax (milli optical density/minute) (Sus scrofa [16]): 21
Activity (T47D [27]): Active
Activity (Sus scrofa [28]): Active
